From ChEMBL document CHEMBL1142253, “Development of dimeric modulators for anti-apoptotic Bcl-2 proteins” (Bioorg Med Chem Lett, 2008)

Experiments:
[1] = Induction of cytochrome c release from mouse liver mitochondria; assay type: functional
How it was run: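 Mouse liver mitochondria were isolated by differential centrifugation in Tris-MOPS/EGTA/sucrose buffer pH 7.4 and diluted to 1mg/ml in KCl-based buffer. They were incubated 1 hour at 30 °C with increasing compound concentrations, with DMSO kept equal, then pelleted at 13,000g for 10 minutes. Cytochrome c release was assessed, and the concentration giving 50% release was reported.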

[2] = molecular target: Apoptosis regulator Bcl-2 (Homo sapiens, UniProt P10415); test: Inhibition of Bak peptide binding to human recombinant Bcl2
How it was run: (§1)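 Fluorescence polarization competition against 50 nM fluorescein-labelled Bak peptide, in PBS pH 7.0 with 1 mM DTT. Protein set for 60% peptide complex: Bcl-2 1000 nM, Bcl-XL 880nM, Bcl-w 1200 nM. Compounds added from 3-fold DMSO stock dilutions (10 mM down). Incubation 1 h at 23 °C, read in mP, peptide-only interference subtracted. Ki fitted from FP change versus competitor concentration.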

Bcl-2-like protein 2 = molecular target: T1, Bcl-2-like protein 2 (Homo sapiens, UniProt Q92843); test: Inhibition of Bak peptide binding to human recombinant Bcl-w; how it was run: as §1
T1 sequence (Q92843 whole entry): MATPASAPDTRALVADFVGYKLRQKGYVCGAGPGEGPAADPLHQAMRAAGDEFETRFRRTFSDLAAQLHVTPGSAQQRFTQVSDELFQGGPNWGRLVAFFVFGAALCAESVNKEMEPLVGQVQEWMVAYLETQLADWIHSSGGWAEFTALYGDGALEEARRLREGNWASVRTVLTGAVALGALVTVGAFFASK

Apoptosis regulator Bcl-2, sequence (P10415 whole entry): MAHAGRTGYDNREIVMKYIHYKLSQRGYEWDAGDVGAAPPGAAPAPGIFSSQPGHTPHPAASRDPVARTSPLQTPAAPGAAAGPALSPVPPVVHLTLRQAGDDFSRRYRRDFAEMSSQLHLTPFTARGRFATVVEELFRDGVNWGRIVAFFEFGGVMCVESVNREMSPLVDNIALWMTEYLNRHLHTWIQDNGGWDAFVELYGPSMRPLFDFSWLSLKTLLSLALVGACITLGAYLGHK

Row | Compound | IC50 [1] [µM] | Ki [2] [µM] | Ki (Bcl-2-like protein 2) [µM]
1 | O=C(O)[C@H](Cc1ccccc1)N1C(=O)/C(=C/c2ccc(Br)cc2)SC1=S | 69.1 |  | 
2 | O=C(OCCOCCOCCOC(=O)[C@H](Cc1ccccc1)N1C(=O)/C(=C/c2ccc(Br)cc2)SC1=S)[C@H](Cc1ccccc1)N1C(=O)/C(=C/c2ccc(Br)cc2)SC1=S |  | 161 | 88.3
3 | CCOC(=O)[C@H](Cc1ccccc1)N1C(=O)/C(=C/c2ccc(Br)cc2)SC1=S |  | 260 | 116
4 | O=C(O)[C@H](Cc1ccccc1)N1C(=O)/C(=C/c2ccc(OCCOCCOc3ccc(/C=C4\SC(=S)N([C@@H](Cc5ccccc5)C(=O)O)C4=O)cc3)cc2)SC1=S |  | 4.3 | 2.2
5 | O=C(OCCOC(=O)[C@H](Cc1ccccc1)N1C(=O)/C(=C/c2ccc(Br)cc2)SC1=S)[C@H](Cc1ccccc1)N1C(=O)/C(=C/c2ccc(Br)cc2)SC1=S |  | 243 | 101
6 | O=C(O)[C@H](Cc1ccccc1)N1C(=O)/C(=C/c2ccc(OCCOCCOCCOc3ccc(/C=C4\SC(=S)N([C@@H](Cc5ccccc5)C(=O)O)C4=O)cc3)cc2)SC1=S |  | 21.2 | 13.7
7 | O=C(OCCOCCOC(=O)[C@H](Cc1ccccc1)N1C(=O)/C(=C/c2ccc(Br)cc2)SC1=S)[C@H](Cc1ccccc1)N1C(=O)/C(=C/c2ccc(Br)cc2)SC1=S |  | > 1000 | 99
8 | CCOC(=O)[C@H](Cc1ccccc1)N1C(=O)/C(=C/c2ccc(OCOc3ccc(/C=C4\SC(=S)N([C@@H](Cc5ccccc5)C(=O)OCC)C4=O)cc3)cc2)SC1=S |  | 226 | 39.2
9 | O=C(O)[C@H](Cc1ccccc1)N1C(=O)/C(=C/c2ccc(OCCOc3ccc(/C=C4\SC(=S)N([C@@H](Cc5ccccc5)C(=O)O)C4=O)cc3)cc2)SC1=S | 6.1 | 1.7 | 1.3
10 | O=C(O)[C@H](Cc1ccccc1)N1C(=O)/C(=C/c2ccc(OCOc3ccc(/C=C4\SC(=S)N([C@@H](Cc5ccccc5)C(=O)O)C4=O)cc3)cc2)SC1=S |  | 4.3 | 2.3
